MIC and IC50 data for 10 compounds are collected here from ChEMBL document CHEMBL1144979, “Combinatorial modification of natural products: synthesis and in vitro analysis of derivatives of thiazole peptide antibiotic GE2270 A: A-ring modifications” (Bioorg Med Chem Lett, 2003).

SMILES strings stand for the structures. pIC50: −log10 of the molar value. ≈ marks a conversion by molar mass, not a printed value.

Assay [1] concerns Enterococcus faecium. The experiment in a line: In vitro antibacterial activity against Vancomycin-susceptible Enterococcus faecium BM4147.1. It is filed as functional. A digest of the protocol:
(§1)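 MICs by NCCLS broth dilution guidelines, modified by adding 0.02% bovine serum albumin to the growth medium; purified, resynthesized compounds tested against the expanded bacterial panel.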

In assay [2] the test system is Enterococcus faecalis. In words: In vitro antibacterial activity against Vancomycin-resistant Enterococcus faecalis ATCC 51299. The assay is classed as functional.
In assay [3] the test system is Escherichia coli. In words: In vitro antibacterial activity against Escherichia coli (A G100B). The assay is classed as functional. Summed up:
as §1

The test system of assay [4] is Haemophilus influenzae. In words: In vitro antibacterial activity against Haemophilus influenzae (ATTC31517). The assay is classed as functional. Summed up:
as §1

For assay [5], the system named is Staphylococcus epidermidis. In words: In vitro antibacterial activity against Staphylococcus epidermidis (ATCC 12228). The assay is classed as functional. Summed up: as §1
Assay [6] has as its system Staphylococcus aureus. In words: In vitro antibacterial activity against methicillin sensitive Staphylococcus aureus ATCC 25923. The assay is classed as functional. A digest of the protocol:
as §1

Assay [7] deals with Streptococcus pneumoniae. The experiment in a line: In vitro antibacterial activity against Streptococcus pneumoniae (ATTC49619). The assay is classed as functional. A digest of the protocol: as §1
The test system of assay [8] is Streptococcus pyogenes. The experiment in a line: In vitro antibacterial activity against Streptococcus pyogenes (ATTC19615). The assay is classed as functional. Summed up:
as §1

Assay [9] relates to Staphylococcus aureus. The experiment in a line: In vitro antibacterial activity against methicillin resistant Staphylococcus aureus (MRSA) ATCC 33591. It is filed as functional.
Assay [10] deals with Haemophilus influenzae. In words: In vitro antibacterial activity against Haemophilus influenzae (acr, LS-2). It is filed as functional. A digest of the protocol: as §1
Assay [11] is described as follows: Inhibitory activity against elongation factor Tu (EF-Tu). It is filed as functional, Bacteria.
Assay [12] has as its system Enterococcus faecalis. In words: In vitro antibacterial activity against Vancomycin-resistant Enterococcus faecalis (ATTC51299).

For the compound `CNC(=O)C[C@@H]1NC(=O)c2csc(n2)-c2ccc(-c3nc(COC(=O)N[C@@H](C)C(=O)O)cs3)nc2-c2csc(n2)-c2csc(n2)C(C(O)c2ccccc2)NC(=O)CNC(=O)c2nc(sc2COC)[C@H](C(C)C)NC(=O)c2nc1sc2C` (some centres not stated), the MIC in [1] was 0.25 µg/mL (≈ 0.204 µM); in assay [2], 0.5 µg/mL (≈ 0.408 µM); in assay [3] it was more than 16 µg/mL; in [4] it was 16 µg/mL (≈ 13 µM); in assay [5] it was 2 µg/mL (≈ 1.63 µM); in assay [6] it was 1 µg/mL (≈ 0.815 µM). The MIC in assay [7] came to 4 µg/mL (≈ 3.26 µM); in [8], 8 µg/mL (≈ 6.52 µM); in assay [9], 0.5 µg/mL (≈ 0.408 µM); in assay [10], 1 µg/mL (≈ 0.815 µM).
Regarding `CNC(=O)C[C@@H]1NC(=O)c2csc(n2)-c2ccc(-c3nc(C(=O)N(C)CCCC(=O)O)cs3)nc2-c2csc(n2)-c2csc(n2)C(C(O)c2ccccc2)NC(=O)CNC(=O)c2nc(sc2COC)[C@H](C(C)C)NC(=O)c2nc1sc2C` (some centres not stated), the MIC in assay [1] is 0.125 µg/mL (≈ 0.102 µM); in assay [2], 0.25 µg/mL (≈ 0.204 µM); in assay [3] it was more than 16 µg/mL; in assay [4], 2 µg/mL (≈ 1.63 µM); in assay [5] it was 1 µg/mL (≈ 0.817 µM); in assay [6] it was 0.5 µg/mL (≈ 0.408 µM). For the same compound, the MIC in [7] amounted to 2 µg/mL (≈ 1.63 µM); in assay [8], 4 µg/mL (≈ 3.27 µM); in assay [9], 0.25 µg/mL (≈ 0.204 µM); in assay [10], 1 µg/mL (≈ 0.817 µM).
For `CNC(=O)C[C@@H]1NC(=O)c2csc(n2)-c2ccc(-c3nc(COC(=O)N(C)CCCC(=O)O)cs3)nc2-c2csc(n2)-c2csc(n2)C(C(O)c2ccccc2)NC(=O)CNC(=O)c2nc(sc2COC)[C@H](C(C)C)NC(=O)c2nc1sc2C` (some centres not stated), the MIC in [1] was 0.5 µg/mL (≈ 0.399 µM); in [2], 0.5 µg/mL (≈ 0.399 µM); in assay [3], more than 16 µg/mL; in assay [4], 8 µg/mL (≈ 6.38 µM); in [5], 0.5 µg/mL (≈ 0.399 µM); in assay [6], 0.5 µg/mL (≈ 0.399 µM). Besides, the MIC is more than 16 µg/mL in [7], more than 16 µg/mL in assay [8], 0.25 µg/mL (≈ 0.199 µM) in [9] and 2 µg/mL (≈ 1.59 µM) in assay [10].
Consider `CNC(=O)C[C@@H]1NC(=O)c2csc(n2)-c2ccc(-c3nc(C(=O)NCC(O)CC(=O)O)cs3)nc2-c2csc(n2)-c2csc(n2)C(C(O)c2ccccc2)NC(=O)CNC(=O)c2nc(sc2COC)[C@H](C(C)C)NC(=O)c2nc1sc2C` (some centres not stated), for which the MIC is 0.25 µg/mL (≈ 0.204 µM) in assay [1]; 0.25 µg/mL (≈ 0.204 µM) in assay [2]; more than 16 µg/mL in [3]; more than 16 µg/mL in [4]; 2 µg/mL (≈ 1.63 µM) in [5]; 1 µg/mL (≈ 0.815 µM) in [6]. In addition, the MIC stood at 2 µg/mL (≈ 1.63 µM) in assay [7], 1 µg/mL (≈ 0.815 µM) in assay [8], 0.25 µg/mL (≈ 0.204 µM) in assay [9] and 2 µg/mL (≈ 1.63 µM) in assay [10].
Turning to `CNC(=O)C[C@@H]1NC(=O)c2csc(n2)-c2ccc(-c3nc(COC(=O)NCCCC(=O)O)cs3)nc2-c2csc(n2)-c2csc(n2)C(C(O)c2ccccc2)NC(=O)CNC(=O)c2nc(sc2COC)[C@H](C(C)C)NC(=O)c2nc1sc2C` (some centres not stated), the MIC in [1] is 0.06 µg/mL (≈ 0.0484 µM); in [2], 0.125 µg/mL (≈ 0.101 µM); in [3], more than 16 µg/mL; in [4], 16 µg/mL (≈ 12.9 µM); in assay [5], 0.25 µg/mL (≈ 0.202 µM); in assay [6], 0.25 µg/mL (≈ 0.202 µM). For the same compound, the MIC in assay [7] is 2 µg/mL (≈ 1.61 µM); in [8], 8 µg/mL (≈ 6.45 µM); in assay [9] it was 0.125 µg/mL (≈ 0.101 µM); in [10] it was 4 µg/mL (≈ 3.22 µM).
`CNC(=O)C[C@@H]1NC(=O)c2csc(n2)-c2ccc(-c3nc(COC(=O)NCCCCC(=O)O)cs3)nc2-c2csc(n2)-c2csc(n2)C(C(O)c2ccccc2)NC(=O)CNC(=O)c2nc(sc2COC)[C@H](C(C)C)NC(=O)c2nc1sc2C` (some centres not stated): the MIC in assay [1] was 0.125 µg/mL (≈ 0.0996 µM); in [2], 0.5 µg/mL (≈ 0.399 µM); in [3] it was more than 16 µg/mL; in assay [4] it was 8 µg/mL (≈ 6.38 µM); in [5], 0.5 µg/mL (≈ 0.399 µM); in assay [6], 0.5 µg/mL (≈ 0.399 µM). The MIC in [7] was 2 µg/mL (≈ 1.59 µM); in assay [8], 4 µg/mL (≈ 3.19 µM); in assay [9] it was 0.25 µg/mL (≈ 0.199 µM); in assay [10], 2 µg/mL (≈ 1.59 µM).
With `CNC(=O)C[C@@H]1NC(=O)c2csc(n2)-c2ccc(-c3nc(COC(=O)N[C@H](C)C(=O)O)cs3)nc2-c2csc(n2)-c2csc(n2)C(C(O)c2ccccc2)NC(=O)CNC(=O)c2nc(sc2COC)[C@H](C(C)C)NC(=O)c2nc1sc2C` (some centres not stated), the MIC was 0.25 µg/mL (≈ 0.204 µM) in [1]; 1 µg/mL (≈ 0.815 µM) in [2]; more than 16 µg/mL in assay [3]; 16 µg/mL (≈ 13 µM) in assay [4]; 2 µg/mL (≈ 1.63 µM) in assay [5]; 0.5 µg/mL (≈ 0.408 µM) in [6]. In addition, the MIC in assay [7] turned out to be 2 µg/mL (≈ 1.63 µM); in assay [8], 2 µg/mL (≈ 1.63 µM); in assay [9], 0.5 µg/mL (≈ 0.408 µM); in assay [10] it was 1 µg/mL (≈ 0.815 µM).
Take `CNC(=O)C[C@@H]1NC(=O)c2csc(n2)-c2ccc(-c3nc(COC(=O)NCC(O)CC(=O)O)cs3)nc2-c2csc(n2)-c2csc(n2)C(C(O)c2ccccc2)NC(=O)CNC(=O)c2nc(sc2COC)[C@H](C(C)C)NC(=O)c2nc1sc2C` (some centres not stated): the MIC in assay [1] was 0.5 µg/mL (≈ 0.398 µM); in [2], 1 µg/mL (≈ 0.796 µM); in assay [3], more than 16 µg/mL; in assay [4], more than 16 µg/mL; in assay [5], 2 µg/mL (≈ 1.59 µM); in [6], 1 µg/mL (≈ 0.796 µM). Also, the MIC is 4 µg/mL (≈ 3.18 µM) in [7], 8 µg/mL (≈ 6.37 µM) in [8], 0.5 µg/mL (≈ 0.398 µM) in assay [9] and 2 µg/mL (≈ 1.59 µM) in assay [10].
Turning to `CNC(=O)C[C@@H]1NC(=O)c2csc(n2)-c2ccc(-c3nc(C4=N[C@H](C(=O)N5CCC[C@H]5C(N)=O)CO4)cs3)nc2-c2csc(n2)-c2csc(n2)C(C(O)c2ccccc2)NC(=O)CNC(=O)c2nc(sc2COC)[C@H](C(C)C)NC(=O)c2nc1sc2C` (some centres not stated), the MIC is 0.015 µg/mL (≈ 0.0116 µM) in assay [1]; more than 16 µg/mL in assay [3]; more than 16 µg/mL in assay [4]; 0.03 µg/mL (≈ 0.0232 µM) in assay [5]; 0.03 µg/mL (≈ 0.0232 µM) in [6]; 0.06 µg/mL (≈ 0.0465 µM) in assay [7]. Besides, the MIC is 0.125 µg/mL (≈ 0.0969 µM) in assay [8], 0.03 µg/mL (≈ 0.0232 µM) in assay [9], more than 16 µg/mL in assay [10] and 0.015 µg/mL (≈ 0.0116 µM) in assay [12]. Further, the pIC50 in [11] was 8.30.
For `CN[C@H](CC(C)C)C(=O)N[C@H]1C(=O)N[C@@H](CC(N)=O)C(=O)N[C@H]2C(=O)N[C@H]3C(=O)N[C@H](C(=O)N[C@H](C(=O)O)c4cc(O)cc(O)c4-c4cc3ccc4O)[C@H](O)c3ccc(c(Cl)c3)Oc3cc2cc(c3O[C@@H]2O[C@H](CO)[C@@H](O)[C@H](O)[C@H]2O[C@H]2C[C@](C)(N)[C@H](O)[C@H](C)O2)Oc2ccc(cc2Cl)[C@H]1O` [VANCOMYCIN], the MIC in assay [2] is more than 16 µg/mL; in assay [3], more than 16 µg/mL; in assay [4] it was more than 16 µg/mL; in assay [7], 0.125 µg/mL (≈ 0.0863 µM); in [8], 0.25 µg/mL (≈ 0.173 µM); in [10], more than 16 µg/mL.

The pIC50 is −log10 of the IC50, conventionally taken in molar units. A lower pIC50 goes with a large IC50.
